From PubChem
CHO parental Ca – counter-screen for OX1R antagonists: effect in parental CHO cells; parental CHO-K1, ATP-induced calcium, Fluo-8 fluorescence; inhibition, % at 5.6 µM; 0.63% of 330,000 active;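 active means inhibition above that plate's mean sample inhibition plus 3 SD, cut at about 26% in these data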;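 further: 0% = ATP-challenged DMSO wells and 100% = DMSO wells without ATP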
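Assay system: parental CHO cells; Read-out basis: percent inhibition of ATP-evoked calcium rise, normalized to controls; Benchmarks: ATP and no-ATP DMSO wells; Compound dosing: single nominal dose of 5.6 µM per compound; Signal: Fluo-8 calcium dye fluorescence; Also added: ATP as calcium-mobilizing challenge; Repeats: singlicate.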
TAAR1 antagonist – human TAAR1 antagonism. Q96RJ0. CHO RD-HGA16 TAAR1, Fluo-8 calcium fluorescence, antagonist. inhibition, % at 3 µM. 1.5% of 360,000 active. AID 624466;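 active means inhibition above a per-plate cutoff, the mean inhibition of test compounds on that plate plus 3 SD, cut at about 49% in these data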;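 further: 0% = DMSO plus EC80 beta-PEA response and 100% = DMSO alone without agonist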
Target sequence (Q96RJ0 whole entry, looked up): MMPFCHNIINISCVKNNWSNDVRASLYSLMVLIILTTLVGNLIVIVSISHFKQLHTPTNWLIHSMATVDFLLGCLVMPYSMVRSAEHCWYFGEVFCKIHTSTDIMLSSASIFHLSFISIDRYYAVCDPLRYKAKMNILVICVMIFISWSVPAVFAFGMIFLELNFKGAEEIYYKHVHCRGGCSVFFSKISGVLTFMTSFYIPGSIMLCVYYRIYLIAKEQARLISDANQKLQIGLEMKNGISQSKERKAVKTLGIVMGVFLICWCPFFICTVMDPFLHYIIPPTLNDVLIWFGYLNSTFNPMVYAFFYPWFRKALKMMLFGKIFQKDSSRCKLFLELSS
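Test system – hTAAR1-expressing CHO RD-HGA16 cells, Gα16-coupled · Reagent – β-PEA at EC80 concentration, post-compound challenge · Compound dosing – 3 µM, single point · Timing – 140 s kinetic read after compound, 140 s after agonist · Detection – Fluo-8 intracellular calcium dye fluorescence, real-time kinetic reads · Control set – DMSO and EC80 PEA controls · Repeats – n of 1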
TAAR1 ag – agonists of human TAAR1 | Q96RJ0 | CHO RD-HGA16 TAAR1, Fluo-8 calcium fluorescence; vehicle wells 0%, saturating PEA agonist 100% | activation, % at 3 µM | 0.99% of 360,000 active | AID 624467;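 active means activation above the mean activation of all test compounds in the run plus 3 SD, cut at about 38% in these data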
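Test system: RD-HGA16 (CHO) cells co-expressing Gα16 and hTAAR1 | Doses: Single dose, 3 µM | Schedule: 17-24 h seeding, 75 min 37 °C dye, 30 min RT | Evaluation: % activation from peak over basal fluorescence ratio, DMSO-to-PEA scaled | Technique: Kinetic Fluo-8 calcium fluorescence | Benchmarks: Low control DMSO, high control PEA (EC100)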
GPR7 antag – blocks human GPR7 receptor signaling; GPR7-expressing cells, fluorescence antagonist assay; inhibition, % at 4.4 µM; 1.1% of 290,000 active; P48145; in the data active means inhibition above about 16%, passing the limit was not always enough;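 further: cells stimulated with the agonist NPW; 0% = agonist with vehicle and 100% = vehicle without agonist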
Target sequence (P48145 whole entry, looked up): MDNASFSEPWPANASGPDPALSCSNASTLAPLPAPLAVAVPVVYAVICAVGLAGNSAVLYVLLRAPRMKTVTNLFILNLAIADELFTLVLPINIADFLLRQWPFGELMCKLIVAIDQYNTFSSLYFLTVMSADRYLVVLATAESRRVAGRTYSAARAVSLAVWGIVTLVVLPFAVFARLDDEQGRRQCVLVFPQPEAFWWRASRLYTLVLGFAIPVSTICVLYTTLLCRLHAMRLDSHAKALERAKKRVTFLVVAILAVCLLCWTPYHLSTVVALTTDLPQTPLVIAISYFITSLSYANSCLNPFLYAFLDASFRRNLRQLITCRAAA
OX1R antag-1 – blocks the human orexin 1 receptor; O43613; OX1R-expressing cells, FRET antagonist read-out; inhibition, % at 6.6 µM; 1.8% of 330,000 active; in the data active means inhibition mostly above about 38%, no sharp cut-off; inactive means mostly below about 40%;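 further: 0% = agonist challenge alone and 100% = reference antagonist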
OX1R antag-2 – human HCRTR1 antagonism | O43613 | CHO/OX1R cells, Fluo-8 calcium fluorescence, orexin A | inhibition, % at 5 µM | 0.43% of 330,000 active | AID 434989;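 active means inhibition above its plate's threshold, mean inhibition of all tested compounds on the plate plus 3 SD, cut at about 37% in these data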;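 further: 0% = orexin A challenge wells and 100% = SB-334867-A antagonist wells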
TAAR1 nonsel count – nonselective antagonism, TAAR1 counter-screen; shares compounds with TAAR1 antagonist; counterscreen cell line, calcium fluorescence, antagonist mode; inhibition, % at 3 µM; 77% of 2,400 active; AID 651780; in the data active means inhibition above about 22%;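 further: CHO-Ga16 host cells stimulated with ATP at an EC80 level; 0% = agonist EC80 plus vehicle and 100% = vehicle without agonist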
TAAR1 ant conf – human TAAR1 antagonism, confirmed; 40% of 2,400 active; inhibition, % at 3 µM; shares compounds with TAAR1 antagonist; TAAR1-expressing cells, fluorescence antagonist read-out; in the data active means inhibition above about 49%;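 further: CHO-Ga16 host cells challenged with agonist PEA near its EC80; 0% = agonist at EC80 plus vehicle and 100% = vehicle with no agonist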
Ga16 ag counter – nonselective Ga16 agonism, counter-screen; shares compounds with TAAR1 antagonist; Ga16-expressing cells, calcium fluorescence, agonist counterscreen; activation, % at 3 µM; 18% of 2,400 active; AID 651953; in the data active means activation above about 12%;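 further: 0% = vehicle wells and 100% = saturating stimulus response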
TAAR1 ag count – counter-screen for human TAAR1 antagonists: TAAR1 agonists; 2% of 2,400 active; AID 651955; shares compounds with TAAR1 antagonist; hTAAR1 cell line, fluorescence activation, agonist mode; activation, % at 3 µM; in the data active means activation above about 37%;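 further: CHO cells stably expressing TAAR1 with calcium dye readout; 0% = DMSO vehicle and 100% = full agonist response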
* = called active by the depositor. Hits are enriched below; roughly 4.5% of the tested compounds scored in any of these assays.

How did COc1ccc(Oc2ccc3c(C(F)(F)F)cc(C(F)(F)F)nc3n2)cc1 do in these assays?
CHO parental Ca: -6; TAAR1 antagonist: -9; TAAR1 ag: -2; GPR7 antag: -8; OX1R antag-1: 12; OX1R antag-2: -24

How did CCCn1c(NC(=O)c2ccc(Cl)c(S(=O)(=O)N3CCCC3)c2)nc2ccccc21 do in these assays?
CHO parental Ca: 16; TAAR1 antagonist: 57*; TAAR1 ag: 10; GPR7 antag: -28; OX1R antag-1: 4; OX1R antag-2: -6; TAAR1 nonsel count: 38*; TAAR1 ant conf: 34; Ga16 ag counter: 11; TAAR1 ag count: 0

How did O=C(NCC(c1ccco1)N1CCCC1)c1cccc(S(=O)(=O)Nc2ccc(F)cc2)c1 (stereo not drawn) do in these assays?
CHO parental Ca: -22; TAAR1 antagonist: 4; TAAR1 ag: 12; OX1R antag-1: 3; OX1R antag-2: -14

How did O=C1CCCC2=C1[C@@]1(O[C@H]3C=CC=CN23)C(=O)N(c2ccccc2)c2ccccc21 do in these assays?
TAAR1 antagonist: -21; TAAR1 ag: 1

How did COc1cc(/C=N\NC(=O)c2ccc(-c3ccccc3)cc2)cc(OC)c1OC(C)=O do in these assays?
TAAR1 antagonist: 61*; TAAR1 ag: 8; GPR7 antag: -29; TAAR1 nonsel count: 29*; TAAR1 ant conf: 38; Ga16 ag counter: 8; TAAR1 ag count: 3

Results for NC(=O)c1nsc(C(=O)N(c2ccccc2F)C(C(=O)NCc2ccc(F)cc2)c2ccc(O)cc2)c1N (stereo not drawn) ?
CHO parental Ca: -10; TAAR1 antagonist: 77*; TAAR1 ag: 14; GPR7 antag: -10; OX1R antag-1: 48; OX1R antag-2: -2; TAAR1 nonsel count: 34*; TAAR1 ant conf: 48; Ga16 ag counter: 10; TAAR1 ag count: 19

Results for O=C(CSc1nnc2c(n1)[nH]c1ccccc12)Nc1cccc(S(=O)(=O)N2CCOCC2)c1 ?
CHO parental Ca: 1; TAAR1 antagonist: 70*; TAAR1 ag: 12; GPR7 antag: -7; OX1R antag-1: 10; OX1R antag-2: -10; TAAR1 nonsel count: 43*; TAAR1 ant conf: 52*; Ga16 ag counter: 9; TAAR1 ag count: 10

Results for COCCN1Cc2cc(C(=O)OC)c3c(c2C1=O)c1ccccc1n3S(=O)(=O)c1ccc(OC)cc1 ?
TAAR1 antagonist: -20; TAAR1 ag: 2

How did CSc1ccc(CCNC(=O)c2nn(C)c3c2CS(=O)(=O)c2ccccc2-3)cc1 do in these assays?
CHO parental Ca: -2; TAAR1 antagonist: 61*; TAAR1 ag: 8; GPR7 antag: 12; OX1R antag-1: 18; OX1R antag-2: -6; TAAR1 nonsel count: 34*; TAAR1 ant conf: 50*; Ga16 ag counter: 8; TAAR1 ag count: 8

Results for Cc1ccc(-c2nc(CS(=O)(=O)CC(=O)N3CCCCCC3)c(C)o2)cc1 ?
CHO parental Ca: -16; TAAR1 antagonist: -42; TAAR1 ag: -1; GPR7 antag: 1; OX1R antag-1: 19; OX1R antag-2: -21

How did OCCNc1ncnc2c1nnn2Cc1ccccc1 do in these assays?
TAAR1 antagonist: -17; TAAR1 ag: 2; GPR7 antag: 5

What do the screens show for `COc1ccc(/C=N/NC(=O)c2nc(-c3ccccc3)cc(-c3ccccc3)n2)cc1OC`?
CHO parental Ca: -16; TAAR1 antagonist: 51*; TAAR1 ag: 21; GPR7 antag: 0; OX1R antag-1: 16; OX1R antag-2: -20; TAAR1 nonsel count: 26*; TAAR1 ant conf: 44; Ga16 ag counter: 7; TAAR1 ag count: 9

How did COC(=O)c1ccccc1-c1ccc(/C=N/Nc2nc(N3CCCC3)nc(N3CCCC3)n2)o1 do in these assays?
CHO parental Ca: -29; TAAR1 antagonist: 69*; TAAR1 ag: 10; GPR7 antag: 2; OX1R antag-1: 27; OX1R antag-2: -25; TAAR1 nonsel count: 17; TAAR1 ant conf: 38; Ga16 ag counter: 4; TAAR1 ag count: 2

How did O=S(=O)(c1ccc(NC(=S)NN=Cc2ccccc2O)cc1)N1CCCCC1 do in these assays?
TAAR1 antagonist: 90*; TAAR1 ag: 13; TAAR1 nonsel count: 40*; TAAR1 ant conf: 89*; Ga16 ag counter: 11; TAAR1 ag count: 34

How did O=C(Nc1ccc(N2CCN(C(=O)c3ccccc3)CC2)c(Cl)c1)c1ccc(Br)o1 do in these assays?
CHO parental Ca: 3; TAAR1 antagonist: 69*; TAAR1 ag: 17; GPR7 antag: 6; OX1R antag-1: 13; OX1R antag-2: 4; TAAR1 nonsel count: 35*; TAAR1 ant conf: 47; Ga16 ag counter: 8; TAAR1 ag count: 5

Results for Cn1cnc(S(=O)(=O)N2CCCCC2c2cc(C(=O)Nc3ccccc3Cl)no2)c1 (stereo not drawn) ?
TAAR1 antagonist: -14; TAAR1 ag: 3

Results for COc1ccccc1/C=C/C(=O)OCC(=O)Nc1c(C)nn(-c2ccccc2)c1C ?
CHO parental Ca: -25; TAAR1 antagonist: 66*; TAAR1 ag: 21; OX1R antag-1: 10; OX1R antag-2: -22; TAAR1 nonsel count: 21*; TAAR1 ant conf: 44; Ga16 ag counter: 10; TAAR1 ag count: 6
